Screening data from PubChem.
GPR7 antagonist = blocks human GPR7 receptor signaling; 290,000 compounds, 1.1% hits; AID 1861; P48145; inhibition, % at 4.4 µM; GPR7-expressing cells, fluorescence antagonist assay; in the data active means inhibition above about 16%, passing the limit was not always enough;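 further: cells stimulated with the agonist NPW; 0% = agonist with vehicle and 100% = vehicle without agonist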
Target sequence (P48145 whole entry, looked up): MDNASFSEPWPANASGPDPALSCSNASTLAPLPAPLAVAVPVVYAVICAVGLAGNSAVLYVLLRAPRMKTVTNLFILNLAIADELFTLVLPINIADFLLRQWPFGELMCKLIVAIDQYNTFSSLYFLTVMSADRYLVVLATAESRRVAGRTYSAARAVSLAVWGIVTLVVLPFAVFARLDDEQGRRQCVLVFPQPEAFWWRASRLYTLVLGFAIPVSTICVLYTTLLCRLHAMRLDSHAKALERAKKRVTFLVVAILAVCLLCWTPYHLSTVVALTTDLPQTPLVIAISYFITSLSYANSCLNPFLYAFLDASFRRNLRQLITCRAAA
OX1R antag-1 = antagonists of human orexin 1 receptor; O43613; CHO/OX1R cells, Fluo-8 calcium fluorescence, orexin A; inhibition, % at 5 µM; 330,000 compounds, 0.43% hits; AID 434989;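 active means inhibition above its plate's threshold, mean inhibition of all tested compounds on the plate plus 3 SD, cut at about 37% in these data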;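 further: 0% = orexin A challenge wells and 100% = SB-334867-A antagonist wells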
OX1R antag-2 = antagonists of human orexin 1 receptor (OX1R) | O43613 | OX1R-expressing cells, FRET antagonist read-out | inhibition, % at 6.6 µM | 330,000 compounds, 1.8% hits | AID 485270; in the data active means inhibition mostly above about 38%, no sharp cut-off; inactive means mostly below about 40%;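 further: 0% = agonist challenge alone and 100% = reference antagonist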
TAAR1 antagonist = human TAAR1 antagonism. Q96RJ0. CHO RD-HGA16 TAAR1, Fluo-8 calcium fluorescence, antagonist. inhibition, % at 3 µM. 360,000 compounds, 1.5% hits. AID 624466;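 active means inhibition above a per-plate cutoff, the mean inhibition of test compounds on that plate plus 3 SD, cut at about 49% in these data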;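 further: 0% = DMSO plus EC80 beta-PEA response and 100% = DMSO alone without agonist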
Target sequence (Q96RJ0 whole entry, looked up): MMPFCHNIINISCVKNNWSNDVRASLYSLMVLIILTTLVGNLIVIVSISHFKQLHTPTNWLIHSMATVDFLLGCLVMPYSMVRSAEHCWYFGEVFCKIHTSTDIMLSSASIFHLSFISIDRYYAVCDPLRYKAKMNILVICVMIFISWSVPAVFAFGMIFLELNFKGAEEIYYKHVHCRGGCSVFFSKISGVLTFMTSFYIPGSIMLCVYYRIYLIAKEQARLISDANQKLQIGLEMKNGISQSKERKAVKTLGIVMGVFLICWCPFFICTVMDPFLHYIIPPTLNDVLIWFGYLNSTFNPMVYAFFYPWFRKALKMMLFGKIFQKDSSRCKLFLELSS
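Test system: hTAAR1-expressing CHO RD-HGA16 cells, Gα16-coupled; Probe or stimulus: EC80 β-phenethylamine stimulus; Compound dosing: single nominal final test compound concentration of 3 µM; Timing: 140 s kinetic read after compound, 140 s after agonist; Signal: Fluo-8 calcium-sensitive fluorescence; Measure: % inhibition of agonist calcium response; Controls: DMSO and EC80 PEA controls.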
CHO parental Ca = counter-screen for OX1R antagonists: effect in parental CHO cells; parental CHO-K1, ATP-induced calcium, Fluo-8 fluorescence; inhibition, % at 5.6 µM; 330,000 compounds, 0.63% hits;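 active means inhibition above that plate's mean sample inhibition plus 3 SD, cut at about 26% in these data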;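 further: 0% = ATP-challenged DMSO wells and 100% = DMSO wells without ATP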
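Test system: parental CHO cells; detection: calcium-sensitive Fluo-8 fluorescence; evaluation: percent inhibition of calcium signal; also added: ATP as calcium-mobilizing challenge; repeats: one well per compound; control set: ATP-challenged DMSO wells low, unchallenged DMSO wells high; compound: single nominal dose of 5.6 µM per compound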
TAAR1 ag = human TAAR1 agonism; CHO RD-HGA16 TAAR1, Fluo-8 calcium fluorescence; vehicle wells 0%, saturating PEA agonist 100%; activation, % at 3 µM; 360,000 compounds, 0.99% hits;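 active means activation above the mean activation of all test compounds in the run plus 3 SD, cut at about 38% in these data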
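System: CHO RD-HGA16 cells carrying human TAAR1 plus Gα16; Incubation: 17-24 h seeding, 75 min 37 °C dye, 30 min RT; Measured by: Fluo-8 fluorescence, 5 s baseline then 140 s kinetic read; Control set: DMSO and PEA EC100; Replication: single well for each compound.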
OX1R Ca confirm = OX1R (human) antagonism, confirmed; CHO/OX1R cells, orexin A calcium Fluo-8 fluorescence; shares compounds with OX1R antag-1; 1,100 compounds, 38% hits; inhibition, % at 5 µM; in the data active means inhibition above about 29%;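 further: 0% = agonist challenge alone and 100% = reference antagonist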
CHO Ca triplic = signal in parental CHO cells, OX1R antagonist counter-screen | shares compounds with OX1R antag-1 | parental CHO-K1, ATP-induced calcium, Fluo-8 fluorescence | inhibition, % at 5.6 µM | 1,100 compounds, 9.3% hits | AID 492965;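 active means inhibition above a per-plate limit, the mean inhibition of that plate's test compounds plus 3 SD, cut at about 25% in these data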;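 further: 0% = ATP challenge with DMSO and 100% = DMSO without ATP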
Numbers without * were called inactive. This is a sample that favours compounds with a hit; in the whole collection about 4.6% have one here.

`O=C(c1ccc(N2CCCCC2)c([N+](=O)[O-])c1)N1CCN(c2ccccn2)CC1` gave GPR7 antagonist -15, OX1R antag-1 -18, OX1R antag-2 20, TAAR1 antagonist 15, CHO parental Ca -23 and TAAR1 ag -2.
For COc1ccc(CN2C(=O)NC(C)(c3ccc(C)cc3)C2=O)cc1F (configuration not stated) the results were GPR7 antagonist 5, OX1R antag-1 56*, OX1R antag-2 8, TAAR1 antagonist -6, CHO parental Ca -20, TAAR1 ag 6, OX1R Ca confirm -1 and CHO Ca triplic 2.
`C=CC(COCc1ccccc1)N([C@@H](Cc1ccccc1)C(=O)OC)S(=O)(=O)c1ccccc1Br` (some centres not stated) gave OX1R antag-1 80*, OX1R antag-2 11, TAAR1 antagonist 4, CHO parental Ca 29, TAAR1 ag 18, OX1R Ca confirm 11 and CHO Ca triplic 20.
`Cc1ccc(S(=O)(=O)N2CCN(C(=O)c3ccc4nc[nH]c4c3)CC2)cc1` gave OX1R antag-1 -10, OX1R antag-2 12, TAAR1 antagonist 2, CHO parental Ca -6 and TAAR1 ag 2.
O=c1[nH]c2ccccc2[nH]c1=O was read as GPR7 antagonist -7, OX1R antag-1 -3, OX1R antag-2 22, TAAR1 antagonist -1, CHO parental Ca -6 and TAAR1 ag -1.
For COc1ccc2c(n1)Sc1nc3ccccc3nc1N2 the results were GPR7 antagonist 17, OX1R antag-1 35, OX1R antag-2 30, TAAR1 antagonist 17, CHO parental Ca 24, TAAR1 ag 22, OX1R Ca confirm 47* and CHO Ca triplic 37*.
`CCN1C/C(=C/c2ccc(N3CCOCC3)cc2)C(=O)/C(=C/c2ccc(N3CCOCC3)cc2)C1` gave GPR7 antagonist -16, OX1R antag-1 46, OX1R antag-2 31, TAAR1 antagonist 40, CHO parental Ca 34, TAAR1 ag 25, OX1R Ca confirm 34* and CHO Ca triplic 34*.
`COc1cccc(CN2CCN(Cc3cccc(Oc4ccccc4)c3)CC2)c1OC` gave GPR7 antagonist -7, OX1R antag-1 -40, OX1R antag-2 9, TAAR1 antagonist -16, CHO parental Ca -24 and TAAR1 ag 15.
Screening COc1ccc(CCNC2CC(=O)N(CCc3ccccc3)C2=O)cc1OC (configuration not stated) returned GPR7 antagonist 0, OX1R antag-1 -33, OX1R antag-2 7, TAAR1 antagonist 8, CHO parental Ca -15 and TAAR1 ag -1.
Screening CCCc1ccc(C(=O)NC(=O)c2ccccc2O)cc1 returned GPR7 antagonist 3, OX1R antag-1 27, OX1R antag-2 23, TAAR1 antagonist -7, CHO parental Ca 10, TAAR1 ag 28, OX1R Ca confirm 9 and CHO Ca triplic 73*.
FC(F)Oc1ccc(C2=Nn3c(nnc3-c3ccccc3Cl)SC2)cc1OCC1CC1 was read as OX1R antag-1 -10, OX1R antag-2 13, TAAR1 antagonist 5, CHO parental Ca -22 and TAAR1 ag 2.
`Cc1cc(OCC(=O)N(C)C2CCCCC2)cc(C)c1Cl` gave GPR7 antagonist -1, OX1R antag-1 26, OX1R antag-2 37, TAAR1 antagonist -29, CHO parental Ca 9, TAAR1 ag 18, OX1R Ca confirm 14 and CHO Ca triplic -5.
For COc1ccc(N2CCN(C(=O)CSc3ccc([N+](=O)[O-])cc3)CC2)cc1 the results were GPR7 antagonist 2, OX1R antag-1 32, OX1R antag-2 12, TAAR1 antagonist 23, CHO parental Ca -12, TAAR1 ag 4, OX1R Ca confirm 21 and CHO Ca triplic 7.
For NC(=O)C1CCN(c2oc(-c3ccc(F)cc3)nc2S(=O)(=O)c2ccccc2)CC1 the results were OX1R antag-1 9, OX1R antag-2 4, TAAR1 antagonist -9, CHO parental Ca -17 and TAAR1 ag 2.
Screening OCCNc1nc2ccc(Cl)cc2[nH]1 returned GPR7 antagonist 1, OX1R antag-1 5, OX1R antag-2 10 and CHO parental Ca 0.
`CC1CN=C(c2cccn2Cc2ccc(F)cc2Cl)O1` (configuration not stated) gave GPR7 antagonist -17, OX1R antag-1 -10, OX1R antag-2 5, TAAR1 antagonist -14, CHO parental Ca -5 and TAAR1 ag 3.
CCCCN(C(=O)c1ccc([N+](=O)[O-])s1)c1c(N)n(CC(C)C)c(=O)[nH]c1=O was read as OX1R antag-1 -8, OX1R antag-2 29, TAAR1 antagonist -9, CHO parental Ca -1 and TAAR1 ag 0.
`COc1cc(/C=N/O)ccc1Oc1ccc([N+](=O)[O-])cc1[N+](=O)[O-]` gave GPR7 antagonist -4, OX1R antag-1 -24, OX1R antag-2 40, TAAR1 antagonist 4, CHO parental Ca -18 and TAAR1 ag 23.
`CCCCCCn1c(=O)n2n(c1=O)C[C@]1(OC(=O)Nc3cccs3)CN(S(=O)(=O)c3ccc(C)cc3)C[C@]1(O)C2` gave TAAR1 antagonist 22 and TAAR1 ag 10.
CCCOc1ccccc1OCC(=O)Nc1ccc(S(=O)(=O)N2CCCCC2)cc1 was read as OX1R antag-1 -21, OX1R antag-2 7, TAAR1 antagonist 42, CHO parental Ca 24 and TAAR1 ag 1.
`NC(=O)c1ncn([C@@H]2O[C@H](CNS(=O)(=O)c3cc4ccccc4s3)[C@@H](O)[C@H]2O)n1` gave TAAR1 antagonist -11 and TAAR1 ag 0.
For Nn1c(SCc2ccccc2)nc2c(cnn2-c2ccccc2)c1=O the results were GPR7 antagonist 0, OX1R antag-1 -21, OX1R antag-2 13, TAAR1 antagonist -14, CHO parental Ca 4 and TAAR1 ag 5.
Screening c1ccc(C[C@H]2CNCCN2CCc2cccc3ccccc23)cc1 returned OX1R antag-1 -9, OX1R antag-2 10, TAAR1 antagonist 11, CHO parental Ca 0 and TAAR1 ag 19.
O=C(NCc1cccc(C(F)(F)F)c1)C1CC(c2ccccc2[N+](=O)[O-])=NO1 (configuration not stated) was read as GPR7 antagonist -1, OX1R antag-1 -15, OX1R antag-2 42, TAAR1 antagonist -3, CHO parental Ca -11 and TAAR1 ag 4.
